Assay [1] addresses T1, Adenosine receptor A2b (Homo sapiens, UniProt P29275).
T1 sequence (P29275 whole entry): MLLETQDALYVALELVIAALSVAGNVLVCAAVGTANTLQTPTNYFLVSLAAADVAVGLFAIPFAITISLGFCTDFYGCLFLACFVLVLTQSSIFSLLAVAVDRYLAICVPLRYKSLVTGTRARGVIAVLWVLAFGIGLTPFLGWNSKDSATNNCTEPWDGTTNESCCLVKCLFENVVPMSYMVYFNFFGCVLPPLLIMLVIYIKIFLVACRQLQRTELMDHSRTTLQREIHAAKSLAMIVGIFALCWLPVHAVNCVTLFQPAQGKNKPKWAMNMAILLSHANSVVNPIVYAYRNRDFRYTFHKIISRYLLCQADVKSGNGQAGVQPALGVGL
Type of assay: functional, cell-based, CHO.

Assay [2] deals with T2, Adenosine receptor A3 (Homo sapiens, UniProt P0DMS8).
T2 sequence (P0DMS8 whole entry): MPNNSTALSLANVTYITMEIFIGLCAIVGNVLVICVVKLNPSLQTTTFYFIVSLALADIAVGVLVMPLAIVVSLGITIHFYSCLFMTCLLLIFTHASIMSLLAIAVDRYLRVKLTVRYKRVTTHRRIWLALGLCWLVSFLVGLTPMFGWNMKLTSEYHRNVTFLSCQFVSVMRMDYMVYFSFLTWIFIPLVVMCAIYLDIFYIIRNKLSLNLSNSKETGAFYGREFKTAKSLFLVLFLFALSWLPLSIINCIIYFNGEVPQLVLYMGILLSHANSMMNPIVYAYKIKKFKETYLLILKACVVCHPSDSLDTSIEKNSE
The experiment in a line: Antagonist activity at human adenosine A3 receptor expressed in forskolin-stimulated CHO cells assessed as inhibition of Cl-IB-MECA-induced cAMP production by competition protein binding assay. The class given is functional, cell-based. A digest of the protocol:
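CHO cells stably expressing human A3 receptor were harvested with dilute trypsin and preincubated for 10 min at 37 °C in pH 7.4 buffer with 2 IU/mL adenosine deaminase and the phosphodiesterase inhibitor Ro 20-1724. Antagonism of 100 nM Cl-IB-MECA was run with forskolin present. The reaction was stopped with cold 6% TCA and extracted with ether. cAMP was read against [3H]cAMP and bovine adrenal binding protein. IC50 came from sigmoid fitting.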
On the technique in general: cAMP levels reflect the balance of adenylyl cyclase and phosphodiesterase activity.

The target of a further assay is Adenosine receptor A2a (Homo sapiens, UniProt P29274). Description: Displacement of [3H]-ZM 241385 from human adenosine A2A receptor expressed in CHO cells after 60 mins by liquid scintillation counting. Type of assay: cell-based.
Assay [3] concerns the target T2, Adenosine receptor A3. Description: Displacement of [3H]-MRE-3008-F20 from human adenosine A3 receptor expressed in CHO cells after 120 mins by liquid scintillation counting. The class given is cell-based. A general note: Loss of bound radioactivity is the signal in a displacement assay; it reports binding, not function.
Another assay addresses T3, Adenosine receptor A1 (Homo sapiens, UniProt P30542).
T3 sequence (P30542 whole entry): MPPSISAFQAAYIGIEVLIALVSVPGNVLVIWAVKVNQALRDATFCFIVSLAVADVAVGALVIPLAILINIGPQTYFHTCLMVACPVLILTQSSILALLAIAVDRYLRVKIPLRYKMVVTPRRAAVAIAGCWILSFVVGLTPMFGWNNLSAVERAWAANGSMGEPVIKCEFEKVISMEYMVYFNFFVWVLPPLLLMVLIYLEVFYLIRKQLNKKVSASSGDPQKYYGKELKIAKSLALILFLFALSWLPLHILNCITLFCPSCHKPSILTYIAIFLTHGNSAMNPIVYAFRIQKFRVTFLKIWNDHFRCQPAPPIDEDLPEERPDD
Description: Displacement of [3H]-DPCPX from human adenosine A1 receptor expressed in CHO cells after 120 mins by liquid scintillation counting. The class given is cell-based.

Assay [4] addresses T1, Adenosine receptor A2b. Description: biochemical.

Structures are written as SMILES.

The values below come from ChEMBL document CHEMBL1932966, “Pyrrolo- and pyrazolo-[3,4-e][1,2,4]triazolo[1,5-c]pyrimidines as adenosine receptor antagonists” (Bioorg Med Chem, 2012).

Chain of Adenosine receptor A2a (P29274 whole entry): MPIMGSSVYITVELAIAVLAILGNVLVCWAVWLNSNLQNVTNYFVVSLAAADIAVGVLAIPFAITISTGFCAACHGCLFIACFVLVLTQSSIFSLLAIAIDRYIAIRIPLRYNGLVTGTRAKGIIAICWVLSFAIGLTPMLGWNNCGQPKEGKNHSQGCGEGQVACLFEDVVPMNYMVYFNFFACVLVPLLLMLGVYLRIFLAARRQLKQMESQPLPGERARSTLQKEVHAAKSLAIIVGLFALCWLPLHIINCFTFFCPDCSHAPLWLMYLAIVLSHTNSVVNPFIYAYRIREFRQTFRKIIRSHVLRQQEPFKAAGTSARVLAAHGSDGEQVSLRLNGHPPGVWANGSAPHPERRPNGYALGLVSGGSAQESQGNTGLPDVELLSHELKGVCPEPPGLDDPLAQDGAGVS

Usually IC50 stands for the concentration needed to halve the response being measured. As usually defined, the Ki is a measure of affinity in units of concentration, obtained from inhibition or displacement. Higher therefore signals weaker binding. With `CCCn1cc2nc(NC(=O)Nc3ccc(OC)cc3)n3nc(-c4ccco4)nc3c2n1`, the IC50 on Adenosine receptor A2b [1] turned out to be 863 nM; at Adenosine receptor A3 [2], 250 nM. Further, the Ki at Adenosine receptor A2a stood at 208 nM; on Adenosine receptor A3 [3] it was 50 nM; at Adenosine receptor A1 it was 240 nM.
On the same counts, the results for `CCCn1cc2nc(NC(=O)Nc3ccc(OC)cc3)n3nc(-c4ccco4)nc3c2c1` are 906 nM, 50 nM, 200 nM, 10 nM and 743 nM.
Consider `Nc1nc2c(cnn2CCCc2ccccc2)c2nc(-c3ccco3)nn12` [SCH-63390], for which the Ki on Adenosine receptor A2b [4] and on Adenosine receptor A3 [3] was above 10000 nM each time.
